Source: PubChem BioAssay (The Scripps Research Institute Molecular Screening Center)
An excerpt weighted towards active compounds, which were near 1.9% of everything screened.
NPY-Y1 PAM-ag = potentiates or activates human NPY-Y1 receptor; hit rate 0.37% among 220,000; activation, % at 3.6 µM; P25929; NPY-Y1 expressing cells, potentiator/agonist activation; AID 1304; in the data active = activation above about 33%, passing the limit was not always enough;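 also: cells stimulated with NPY at EC10 then isoproterenol at EC100; 0% = low agonist plus stimulus and 100% = saturating agonist plus stimulus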
Target sequence (P25929 whole entry, looked up): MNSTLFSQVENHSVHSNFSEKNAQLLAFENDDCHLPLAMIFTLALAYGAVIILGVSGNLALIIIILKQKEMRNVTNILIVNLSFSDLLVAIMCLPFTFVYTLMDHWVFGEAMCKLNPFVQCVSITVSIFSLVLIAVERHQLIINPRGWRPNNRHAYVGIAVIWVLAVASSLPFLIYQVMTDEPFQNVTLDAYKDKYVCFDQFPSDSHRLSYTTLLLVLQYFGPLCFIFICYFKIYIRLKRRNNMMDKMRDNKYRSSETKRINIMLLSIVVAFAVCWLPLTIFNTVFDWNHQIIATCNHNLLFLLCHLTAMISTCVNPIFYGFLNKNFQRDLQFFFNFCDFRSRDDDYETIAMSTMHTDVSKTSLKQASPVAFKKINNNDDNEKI
NPY-Y2 PAM-ag = human NPY-Y2 potentiation or agonism, primary screen; P49146; cells expressing NPY-Y2, potentiator/agonist read-out; activation, % at 3.6 µM; hit rate 0.45% among 220,000; AID 1359; in the data active = activation above about 27%;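 also: cells stimulated with NPY near EC25 plus isoproterenol at EC100; 0% = vehicle plus submaximal agonist and 100% = vehicle plus saturating agonist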
NPY Y2 blocker = NPY-Y2 (human) receptor antagonism | hit rate 0.99% among 140,000 | inhibition, % at 2.7 µM | P49146 | AID 793 | NPY-Y2 expressing cells, antagonist mode;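 also: 0% = vehicle with agonist challenge and 100% = reference antagonist with challenge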
NPY Y1 blocker = blocks the human neuropeptide Y Y1 receptor; P25929; HEK293-CNG Y1 cells, membrane potential fluorescence; NPY at EC95, then isoproterenol; inhibition, % at 3.6 µM; hit rate 1% among 200,000; AID 1040;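 active = inhibition above the campaign mean inhibition of all tested compounds plus 3 SD, cut at about 20% in these data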;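 also: 0% = DMSO wells given NPY plus isoproterenol and 100% = isoproterenol alone without NPY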
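Benchmarks – high control isoproterenol alone, low control NPY with isoproterenol · Material – HEK293 Y1/CNG channel cell line · Times – dye 3 h, compound 60 min room temperature, stimulation 45 min · Probe or stimulus – NPY (25 nM), isoproterenol (1 µM), Ro 20-1724 (25 µM) · Evaluation – % inhibition of NPY effect · Signal – fluorescence, membrane potential probe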
NPY-Y1 ant conf = confirmation of human neuropeptide Y receptor Y1 antagonists. shares compounds with NPY Y1 blocker. HEK293-CNG NPY-Y1, membrane potential fluorescence, cAMP; NPY challenge against isoproterenol-raised cAMP. inhibition, % at 3.6 µM. hit rate 21% among 1,200. AID 1254; in the data active = inhibition above about 20%;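 also: 0% = vehicle with agonist plus stimulus and 100% = stimulus alone without agonist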
NPY-Y2 antag ct = counter-screen for NPY-Y1 antagonists: human NPY-Y2 antagonism. shares compounds with NPY Y1 blocker. HEK293 NPY-Y2 CNG membrane potential fluorescence; cells given NPY, then isoproterenol. inhibition, % at 3.6 µM. hit rate 28% among 1,200. AID 1255;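 also: 0% = DMSO with agonist challenge and 100% = reference antagonist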
Numbers without * were called inactive; nt = no result given. Rule as the data show it, unless noted: active = inhibition above about 17%; inactive = the rest.

SMILES | NPY-Y1 PAM-ag | NPY-Y2 PAM-ag | NPY Y2 blocker | NPY Y1 blocker | NPY-Y1 ant conf | NPY-Y2 antag ct
COc1cc2cc(C(=O)O)n(C)c2c(OC)c1OC | -12 | 3 | 8 | 25* | 4 | 3
CC(C)(C)c1nn(-c2ccccc2)c2[nH]c(=O)c(CNCc3ccco3)cc12 | 47 | 10 | 3 | -3 | nt | nt
COc1cccc(NC(=O)c2ccc(NC(C)=O)cc2)c1 | -11 | -11 | 1 | -1 | nt | nt
Cc1nnn(C23CC4CC(CC(CC(=O)Nc5ccc(C)c(C)c5)(C4)C2)C3)n1 | 12 | -11 | 1 | 3 | nt | nt
CN(C)c1cc(NC(=O)CNC(C)(C)CC(C)(C)C)c2ccccc2n1 | -46 | -24 | nt | 28* | 23* | 42*
O=c1cnn([C@@H]2O[C@H](CO)[C@@H](O)[C@H]2O)c(=O)[nH]1 | 2 | -2 | -1 | 70* | -1 | 1
O=C(C[n+]1cc(-c2ccccc2)n2c1CCCCC2)c1ccc(Br)cc1 | -9 | -9 | nt | 42* | 22* | 19*
Cc1cc(Cl)ccc1OCc1cn2cccnc2n1 | 13 | 9 | nt | 1 | nt | nt
CCCCNC(=S)N(C)/N=C/c1ccc2c(c1)OCO2 | -21 | -17 | 10 | 22* | 9 | 11
Cn1c(=O)c(C(=O)COc2ccc(F)cc2Cl)c(N)n(Cc2ccccc2)c1=O | 0 | -19 | nt | 32* | 10 | 55*
COc1cccc(NC(=O)CN2CCN(c3ccccc3F)CC2)c1 | -36 | -15 | 6 | 22* | 6 | 6
Cc1ccccc1Oc1cc(NC(=O)Cn2cnc([N+](=O)[O-])c2)cc([N+](=O)[O-])c1 | 32 | 16 | nt | 25* | -5 | -5
CCOC(=O)c1ccc(NS(C)(=O)=O)cc1 | -20 | -11 | 6 | 4 | nt | nt
CCn1c(C(=O)OC)cc2c1ccn2-c1ccc(F)cc1 | 13 | 3 | 17 | 27* | 14 | 4
COC(=O)c1cc([N+](=O)[O-])c(-n2ccnc2)c([N+](=O)[O-])c1 | 18 | 1 | 4 | -1 | nt | nt
OC12CCCCC1C(c1ccc3c(c1)OCO3)N(Cc1ccc(F)cc1)CC2 (stereo not given) | 2 | 8 | 10 | 15 | nt | nt
O=C(O)c1nn2cc(CCO)cnc2c1Cl | -1 | -8 | nt | -4 | nt | nt
CCCCn1c(SCC(=O)N2CCC(C)CC2)nc2ccsc2c1=O | 21 | -19 | 17 | 21* | 13 | 4
NC(N)=NS(=O)(=O)c1ccc(NC(=S)NC(=O)c2ccc3c(c2)OCO3)cc1 | -7 | 12 | nt | 0 | nt | nt
COc1ccc(/C(N)=N/OC(=O)COc2ccccc2Cl)cc1 | -30 | -6 | 7 | 8 | nt | nt
CCC(=O)N(CCC(Cc1ccccc1)c1ccco1)Cc1ccco1 (stereo not given) | -24 | -15 | nt | 42* | 13 | 7
Cc1ccc(C)c(SCc2noc(C(=O)NCC3CCCO3)c2C(=O)O)c1 (stereo not given) | -26 | -20 | 10 | 21* | 22* | 13
CCOc1ccccc1CN1CCN(C/C=C/c2ccc(OC)cc2)CC1CCO (stereo not given) | -35 | -51 | nt | 25* | 12 | 14
COc1ccc(N(CCCN2C(=O)c3cccc4cccc(c34)C2=O)C(=O)c2cccnc2)cc1 | 19 | -6 | nt | -2 | nt | nt
Cc1ccc([N+](=O)[O-])cc1S(=O)(=O)Nc1ccccn1 | -16 | 2 | nt | 0 | nt | nt
SMILES | NPY-Y1 PAM-ag | NPY-Y2 PAM-ag | NPY Y2 blocker | NPY Y1 blocker | NPY-Y1 ant conf | NPY-Y2 antag ct
CCCn1c(SCC(=O)Nc2ccccc2N2CCCCC2)nc2c1c(=O)n(C)c(=O)n2C | -33 | -12 | 11 | 26* | 15 | 13
CS(=O)(=O)Oc1ccc(/C=N/NC(=O)c2ccncc2)cc1 | -3 | 3 | 2 | 3 | nt | nt
Nc1ccn([C@@H]2O[C@H](CO)[C@@H](O)C2O)c(=O)n1 (stereo not given in full) | -4 | 9 | nt | 3 | nt | nt
CCc1cc2c(SCC(=O)N(C)C3CCS(=O)(=O)C3)ncnc2s1 (stereo not given) | -9 | 1 | nt | nt | nt | nt
CCc1ccc(NC(=O)CSc2nc3ccccc3c(=O)n2CCCN2CCC(C)CC2)cc1 | -38 | -15 | nt | 38* | 47* | 51*
O=C1CSC(=S)N1N1C(=O)c2cccc([N+](=O)[O-])c2C1=O | -1 | -3 | nt | -2 | nt | nt
COc1ccc(CN(C)CC(=O)c2c(N)n(Cc3ccccc3)c(=O)n(C)c2=O)c(OC)c1 | -38 | -3 | 14 | 24* | 11 | 8
CC(C)N1C(=O)C(Cc2nc3ccccc3c(=O)n2-c2ccccc2)c2ccccc21 (stereo not given) | -57 | -30 | 2 | 22* | 14 | 18*
CC(NCCC(Cc1ccccc1)c1ccco1)c1ccccc1 (stereo not given) | 27 | -16 | nt | nt | nt | nt
CCOC(=O)c1cnc2ccc(OC)cc2c1Nc1ccc2c(c1)OCCO2 | -33 | -14 | 9 | 39* | 13 | 8
Cc1cc(N2C(=O)C3C4CCC(C4)C3C2=O)no1 (stereo not given) | -3 | 3 | nt | -3 | nt | nt
CNc1nc(OCC(F)(F)F)nc(N2CCOCC2)n1 | -16 | 14 | -1 | -1 | nt | nt
Cn1cnnc1SCC(=O)c1cc2ccccc2o1 | 14 | 6 | nt | 63* | -2 | -1
Oc1ccccc1-c1cc(-c2ccco2)[nH]n1 | 12 | -1 | 0 | -6 | nt | nt
COc1ccc(C(=O)Nc2ccc(Cl)cc2C(=O)NCc2ccco2)cc1OC | -160 | -156 | 16 | 25* | 25* | 24*
COc1ccc(N2CCN(S(=O)(=O)c3cc(C)ccc3OC)CC2)cc1 | 1 | 5 | nt | -2 | nt | nt
COc1ccc(-c2n(Cc3ccccc3)c3ccccc3[n+]2Cc2ccccc2)cc1 | -19 | 8 | nt | 62* | 18 | 22*
O=C(Nc1nnc(C2=COCCO2)o1)c1ccc(Cc2ccccc2)cc1 | -43 | -47 | nt | 22* | 11 | 5
CC(C)(C)OC(=O)N1CCC(CNC(=O)c2ccc(F)cc2)CC1 | -14 | -27 | nt | nt | nt | nt
Cc1ccc(OCc2ccc(C(=O)NN)o2)c([N+](=O)[O-])c1 | 17 | -8 | nt | nt | nt | nt
COc1ccc(CN(C(=O)c2nsc(Cl)c2Cl)C(C(=O)NC2CCCCC2)c2ccc(OC)cc2)cc1 (stereo not given) | -24 | -24 | 17 | 22* | 20 | 16
CC(/C=N/n1c(COc2ccccc2)n[nH]c1=S)=C\c1ccccc1 | -31 | -30 | 11 | 31* | 6 | 7
CCCCCCCn1c2c(c(=N)c3ccccc31)CCC2 | -90 | -37 | nt | 66* | 60* | 62*
CCN(CC)S(=O)(=O)c1ccc2[nH]cc(C(=O)NCCN3CCCCCC3)c(=O)c2c1 | -19 | -8 | -2 | 21* | 0 | 1
CC(=O)c1cc2c(cc1NC(=O)c1ccccc1C)OCO2 | -5 | -11 | nt | -3 | nt | nt
O=C(c1cccc(C(F)(F)F)c1)C1CCCN(Cc2cccn2-c2ccccn2)C1 (stereo not given) | -60 | -39 | nt | 59* | 34* | 38*
